Measured values: publication PMC13154657 (Journal of Advanced Research, 2025)

Tests used:
[1] = molecular target: T1, human P2Y14 receptor (Homo sapiens, UniProt Q15391); test: In vitro P2Y14R antagonistic activity; format: cell-based
T1 sequence (Q15391 1-338): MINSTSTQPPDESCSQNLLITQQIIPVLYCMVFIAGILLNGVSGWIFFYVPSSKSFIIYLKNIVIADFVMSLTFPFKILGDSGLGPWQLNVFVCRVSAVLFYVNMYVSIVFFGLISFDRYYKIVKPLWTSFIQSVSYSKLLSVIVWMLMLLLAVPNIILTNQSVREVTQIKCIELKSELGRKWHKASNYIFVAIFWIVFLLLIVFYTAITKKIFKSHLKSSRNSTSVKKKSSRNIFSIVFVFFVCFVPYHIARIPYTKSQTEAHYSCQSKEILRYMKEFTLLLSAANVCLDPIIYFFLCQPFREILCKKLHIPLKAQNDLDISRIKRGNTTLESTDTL
Summary of the method: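 hP2Y14-HEK293 cells (HEK293 stably expressing human P2Y14R) grown in DMEM with 10 % FBS and 1 % penicillin/streptomycin. Seeded at 10,000 cells/well in 384-well plates and preincubated 30 min at 37 °C with test compound or DMSO. Stimulated with UDPG; intracellular cAMP measured by cAMP-Glo luminescence on a plate reader. N = 3.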

[2] = tested on: HT-29 cells; test: Cell viability assay; format: cell-based; conditions: 100 μM, 24 h, CCK-8, N = 5
Summary of the method: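 HT-29 cells cultured in DMEM with 10 % FBS and 1 % penicillin/streptomycin at 37 °C, 5 % CO2. Seeded at 10,000 cells/well in 96-well plates and exposed to test compound or DMSO for 24 h at 37 °C. Viability read with CCK-8 per kit instructions; N = 5.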

[3] = tested on: DSS-induced experimental colitis; test: DSS-induced experimental colitis model in mice; format: in vivo; conditions: DB07565 rectally daily
Summary of the method: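 Male C57BL/6 J mice, 7–8 weeks, randomised by weight into groups of six. Colitis induced with 3 % (w/v) DSS in drinking water for 7 days. Test compound dissolved in DMSO, diluted in PBS to 50 or 100 μM, given rectally at 100 µl/mouse daily. Oral 5-ASA 50 mg/kg daily as reference. Colons fixed in 4 % PFA and paraffin-embedded. 5 μm sections stained with H&E; immunofluorescence for Claudin-1, Occludin and ZO-1 at 4 ℃ overnight, 1 h secondary, DAPI 10 min.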

[4] = within 60 min; cited from earlier work

## O=C(O)CCC(=O)OC[C@@H](NC(=O)C(Cl)Cl)[C@H](O)c1ccc([N+](=O)[O-])cc1 [DB07565, Chloramphenicol succinate]
[1]
  IC50: 1.58 nM
[2]
  cytotoxicity (cell viability): low cytotoxicity
[3]; C57BL/6 J mice, 3 % DSS 7 days
  histopathological analysis of colon (H&E): mitigated DSS-induced tissue damage and inflammatory cell infiltration in the colon
[3]; colon tissue of DSS-treated mice
  gut barrier function, immunofluorescence of tight junction proteins (Claudin-1, Occludin, ZO-1): markedly enhanced gut barrier function
[4]
  degradation in intestinal fluid: less than 10%
